Test [1] deals with Sodium/potassium-transporting ATPase. As to the kind of experiment: Binding affinity towards Na+,K+ -ATPase isolated from dog kidney. Format: protein-complex assay, Canis lupus familiaris. A digest of the protocol: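 Displacement of specific [3H]ouabain binding from the Na+,K+-ATPase receptor, enzyme isolated from dog kidney and purified per Jørgensen. Means of two to three separate experiments in duplicate.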

For a further test, the species on record is Cavia porcellus. As to the kind of experiment: In vitro increase in contractile force of the guine pig atrium. In kind it is functional, organism-based. The following applies: Cardiac atrium. In outline: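 Left atria from male guinea pigs (300-500 g) in organ baths of bicarbonate salt solution with glucose and sucrose, 95% O2/5% CO2, 32 °C, 500 mg resting tension. Field-stimulated at 1 Hz (1 ms, twice threshold voltage). After 60 min equilibration, cumulative concentrations added, each held until maximal response or arrhythmia. Read-out: maximal increase in contractile force; EC50 from concentration–response curves.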

Structures are written as SMILES.

Compound `C[C@@H](C/C=N/OCCN(C)C)[C@@]1(C)CCC2C(CC[C@@H]3C[C@@H](O)CC[C@]23C)C1=O` (stereo not given in full) showed an IC50 in test [1] of 0.13 µM. Moreover, in the test filed under Cavia porcellus, the midpoint of the response, the EC50, lay at 3 µM.
In turn, `CC[C@H](C/C=N/OCCN(C)C)[C@@]1(C)CCC2C(CC[C@@H]3C[C@@H](O)CC[C@]23C)C1=O` (stereo not given in full) returned an IC50 in test [1] of 0.8 µM.
Consider `CCC[C@@H](C/C=N/OCCN)[C@@]1(C)CCC2C(CC[C@@H]3C[C@@H](O)CC[C@]23C)C1=O` (stereo not given in full), for which the IC50 in test [1] was found to be 0.2 µM. The compound further had an EC50 in the test filed under Cavia porcellus of 5.6 µM.
In turn, `CC[C@@H](C/C=N/OCCN)[C@@]1(C)CCC2C(CC[C@H]3C[C@@H](O)CC[C@]23C)C1=O` (stereo not given in full) had an IC50 in test [1] of 0.16 µM. In other words, the sub-micromolar range.
In turn, `CC[C@@H](C/C=N/OCCN(C)C)[C@@]1(C)CCC2C(CC[C@H]3C[C@@H](O)CC[C@]23C)C1=O` (stereo not given in full) returned an IC50 in test [1] of 0.25 µM. This IC50 lies about 1.6-fold higher than the previous one.
For the compound `CC[C@@H](C/C=N/OCCN(C)C)[C@@]1(C)CCC2C(CC[C@@H]3C[C@@H](O)CC[C@]23C)C1=O` (stereo not given in full), the IC50 in test [1] turned out to be 0.1 µM. In addition, in the test listed under Cavia porcellus, the midpoint of the response, the EC50, lay at 2 µM.
The compound `CC[C@@H](C/C=N/OCCN)[C@@]1(C)CCC2C(CC[C@@H]3C[C@@H](O)CC[C@]23C)C1=O` (stereo not given in full) returned an IC50 in test [1] of 0.04 µM. Moreover, in the test listed under Cavia porcellus, it took 1.5 µM to reach a half-maximal effect (EC50).
In test [1], `CC[C@H](/C=N/OCCN(C)C)[C@@]1(C)CCC2C(CC[C@@H]3C[C@@H](O)CC[C@]23C)C1=O` (stereo not given in full) displayed an IC50 of 4 µM.
On the same count and under the same terms, next, `C[C@]12CC[C@H](O)C[C@H]1CC[C@@H]1[C@@H]2CC[C@]2(C)[C@H](C/C=N/OCCCN)CC[C@]12O`: 0.2 µM.
On to `C[C@]12CC[C@H](O)C[C@H]1CC[C@@H]1[C@@H]2CC[C@]2(C)[C@H](C/C=N/OCCCCN)CC[C@]12O`, for which the concentration for half-maximal inhibition (IC50) in test [1] stood at 0.8 µM.
For `C[C@]12CC[C@H](O)C[C@H]1CC[C@@H]1[C@@H]2CC[C@]2(C)[C@H](/C=N/OCCCCN)CC[C@]12O`, in test [1], the IC50 came out at 1 µM.
In turn, `C[C@]12CC[C@H](O)C[C@H]1CC[C@@H]1[C@@H]2CC[C@]2(C)[C@H](/C=N/OCCN)CC[C@]12O` gave an IC50 in test [1] of 0.4 µM.
On the same count and under the same terms, under `CN(C)CCO/N=C/[C@@H]1CC[C@]2(O)[C@@H]3CC[C@@H]4C[C@@H](O)CC[C@]4(C)[C@H]3CC[C@]12C` stands 1.6 µM; under `CN(C)CCO/N=C/C[C@@H]1CC[C@]2(O)[C@@H]3CC[C@@H]4C[C@@H](O)CC[C@]4(C)[C@H]3CC[C@]12C`, 0.25 µM.
As for `C[C@]12CC[C@H](O)C[C@H]1CC[C@@H]1[C@@H]2CC[C@]2(C)[C@H](C/C=N/OCCN)CC[C@]12O`, in test [1], the IC50 is 0.05 µM. In the test listed under Cavia porcellus, this compound had a 50% effective concentration (EC50) of 3.5 µM.
On the same counts, the results for `C[C@]12CC[C@H](O)C[C@H]1CC[C@@H]1[C@@H]2CC[C@]2(C)[C@H](/C=N/OCCCN)CC[C@]12O` are 0.4 µM and 18 µM.
Take `C[C@@H](C/C=N/OCCN)[C@@]1(C)CCC2C(CC[C@@H]3C[C@@H](O)CC[C@]23C)C1=O` (stereo not given in full): the IC50 in test [1] stood at 0.1 µM.
Same read-out and setting: under `CC[C@@H](/C=N/OCCN(C)C)[C@@]1(C)CCC2C(CC[C@H]3C[C@@H](O)CC[C@]23C)C1=O` (stereo not given in full) stands 0.5 µM.
`C[C@]12CC[C@H](O)C[C@H]1CC[C@@H]1[C@@H]2CC[C@]2(C)[C@@H](C3=CC(=O)OC3)CC[C@]12O` [DIGITOXIGENIN]: the EC50 in the test listed under Cavia porcellus worked out at 0.57 µM.

These data come from ChEMBL document CHEMBL1134675, “17 alpha-O-(aminoalkyl)oxime derivatives of 3 beta,14 beta-dihydroxy-5 beta-androstane and 3 beta-hydroxy-14-oxoseco-D-5 beta-androstane as inhibitors of Na(+),K(+)-ATPase at the digitalis receptor” (J Med Chem, 2001).
